# Measured values taken from ChEMBL document CHEMBL4689842, “EUbOPEN Chemogenomics Library wave 1” (2021).
# Several values for one entry are separate records, joined by “and”; a condition that tells them apart may be missing. Identical values can stand only once.
# Tested on: U2OS
# Assay: Multiplex assay against U2OS
# Format: toxicity, cell-based
# Conditions: human
# How it was run: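 Live cells carried four stains from seeding: Hoechst33342, BioTracker Green Microtubule Cytoskeleton Dye, MitoTracker Red and Annexin V Alexa Fluor 680. They were imaged on a CQ1 microscope at 37°C and 5% CO2 after compound addition. Using CellPathfinder machine-learning gating, cells were split into Hoechst high-intensity objects or normal cells, normal cells into healthy, pyknosed or fragmented nuclei, and pyknosed cells into mitotic or apoptotic; tubulin, mitochondrial-mass and membrane-permeability phenotypes are per cents of healthy-nucleus cells.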
# [1] = 12 h, 1 µM, compound concentration 1 uM, replicate 1
# [2] = 12 h, 1 µM, compound concentration 1 uM, replicate 2
# [3] = 12 h, 10 µM, compound concentration 10 uM, replicate 1
# [4] = 12 h, 10 µM, compound concentration 10 uM, replicate 2
# [5] = 24 h, 1 µM, compound concentration 1 uM, replicate 1
# [6] = 24 h, 1 µM, compound concentration 1 uM, replicate 2
# [7] = 24 h, 10 µM, compound concentration 10 uM, replicate 1
# [8] = 24 h, 10 µM, compound concentration 10 uM, replicate 2
# [9] = 48 h, 1 µM, compound concentration 1 uM, replicate 1
# [10] = 48 h, 1 µM, compound concentration 1 uM, replicate 2
# [11] = 48 h, 10 µM, compound concentration 10 uM, replicate 1
# [12] = 48 h, 10 µM, compound concentration 10 uM, replicate 2
structure (smiles),measurement,setting,value
O=C(NCCCC1CCCCC1)c1ccc(CNC(=O)c2cnn(-c3ccccc3)c2C(F)(F)F)cc1 [SR-321],Population Apoptotic (%),[1],37% [middle of 4 runs]
same,Population Healthy Nuclei (%),[1],74% and 91%
same,Population Hoechst High Intensity Objects (%),[1],6% and 9% and 5%
same,Population Membrane Permeable-Phenotype (%),[1],9% and 7%
same,Population Mitotic Cells (%),[1],66% [middle of 4 runs]
same,Population Normal (%),[1],93% and 90% and 94%
same,Population Pyknosed Nuclei (%),[1],14% and 13% and 7%
same,Population Tubulin-Different-Phenotype (%),[1],15% and 16% and 35%
same,Total Cell Count,[1],181 [middle of 4 runs]
same,Population Healthy Nuclei (%),[2],89% and 53% and 83% and 88%
same,Population Hoechst High Intensity Objects (%),[2],8% and 21% and 7%
same,Population Membrane Permeable-Phenotype (%),[2],14% and 0% and 12%
same,Population Normal (%),[2],91% and 78% and 92%
same,Population Pyknosed Nuclei (%),[2],5% and 6%
same,Population Tubulin-Different-Phenotype (%),[2],20% and 26%
same,Total Cell Count,[2],89 [middle of 4 runs]
same,Population Apoptotic (%),[3],40% and 31% and 41%
same,Population Fragmented Nuclei (%),[3],9% [middle of 4 runs]
same,Population Healthy Nuclei (%),[3],71% and 80% and 75% and 86%
same,Population Hoechst High Intensity Objects (%),[3],2% and 4% and 6%
same,Population Mitochondria Different-Phenotype (%),[3],24% and 25% and 20%
same,Population Mitotic Cells (%),[3],60% and 68% and 58%
same,Population Normal (%),[3],97% and 95% and 93%
same,Population Pyknosed Nuclei (%),[3],14% [middle of 4 runs]
same,Population Tubulin-Different-Phenotype (%),[3],15% [middle of 4 runs]
same,Total Cell Count,[3],197 [middle of 4 runs]
same,Population Healthy Nuclei (%),[4],66% and 69%
same,Population Membrane Permeable-Phenotype (%),[4],5% and 0% and 11%
same,Population Mitotic Cells (%),[4],80% and 50% and 81% and 88%
same,Population Normal (%),[4],73% and 94% and 91% and 92%
same,Total Cell Count,[4],117 [middle of 4 runs]
same,Population Apoptotic (%),[5],40% and 45% and 15%
same,Population Fragmented Nuclei (%),[5],8% [middle of 4 runs]
same,Population Healthy Nuclei (%),[5],85% and 81% and 79% and 91%
same,Population Membrane Permeable-Phenotype (%),[5],8% and 5% and 10%
same,Population Mitotic Cells (%),[5],60% and 54% and 84%
same,Population Normal (%),[5],94% and 96% and 98%
same,Population Pyknosed Nuclei (%),[5],7% and 9% and 8%
same,Population Tubulin-Different-Phenotype (%),[5],19% [middle of 4 runs]
same,Total Cell Count,[5],233 [middle of 4 runs]
same,Population Healthy Nuclei (%),[6],66% and 82% and 74% and 94%
same,Population Membrane Permeable-Phenotype (%),[6],4% and 3% and 0% and 7%
same,Population Mitochondria Different-Phenotype (%),[6],19% [middle of 4 runs]
same,Population Mitotic Cells (%),[6],100% and 40%
same,Population Normal (%),[6],85% and 95% and 89% and 97%
same,Population Tubulin-Different-Phenotype (%),[6],30% and 22%
same,Total Cell Count,[6],88 [middle of 4 runs]
same,Population Apoptotic (%),[7],44% and 36% and 21%
same,Population Healthy Nuclei (%),[7],71% and 75% and 74% and 89%
same,Population Hoechst High Intensity Objects (%),[7],2% and 4%
same,Population Membrane Permeable-Phenotype (%),[7],5% [middle of 4 runs]
same,Population Mitochondria Different-Phenotype (%),[7],19% and 17%
same,Population Mitotic Cells (%),[7],55% and 63% and 78%
same,Population Normal (%),[7],97% and 95%
same,Population Pyknosed Nuclei (%),[7],15% and 16% and 6%
same,Population Tubulin-Different-Phenotype (%),[7],12% [middle of 4 runs]
same,Total Cell Count,[7],232 [middle of 4 runs]
same,Population Healthy Nuclei (%),[8],67% and 65% and 86%
same,Population Mitotic Cells (%),[8],50% and 66% and 88%
same,Population Normal (%),[8],93% and 81% and 92% and 96%
same,Population Pyknosed Nuclei (%),[8],11% and 14%
same,Total Cell Count,[8],124 [middle of 4 runs]
same,Population Apoptotic (%),[9],33% and 45% and 47%
same,Population Fragmented Nuclei (%),[9],5% and 9%
same,Population Healthy Nuclei (%),[9],88% and 86%
same,Population Hoechst High Intensity Objects (%),[9],1%
same,Population Membrane Permeable-Phenotype (%),[9],2%
same,Population Mitochondria Different-Phenotype (%),[9],11% and 8%
same,Population Mitotic Cells (%),[9],66% and 54% and 52%
same,Population Normal (%),[9],98%
same,Population Pyknosed Nuclei (%),[9],7%
same,Population Tubulin-Different-Phenotype (%),[9],23% and 19%
same,Total Cell Count,[9],217 and 382 and 367
same,Population Fragmented Nuclei (%),[10],4% and 7% and 6%
same,Population Healthy Nuclei (%),[10],85% and 87%
same,Population Hoechst High Intensity Objects (%),[10],6% and 3% and 8%
same,Population Membrane Permeable-Phenotype (%),[10],6% and 5% and 4%
same,Population Mitochondria Different-Phenotype (%),[10],18% and 10% and 15%
same,Population Normal (%),[10],93% and 96% and 92%
same,Population Pyknosed Nuclei (%),[10],10% and 4% and 6%
same,Population Tubulin-Different-Phenotype (%),[10],42% and 18% and 27%
same,Total Cell Count,[10],118 and 104 and 109
same,Population Apoptotic (%),[11],50% and 43% and 45%
same,Population Fragmented Nuclei (%),[11],9% and 10% and 8%
same,Population Healthy Nuclei (%),[11],72% and 74% and 78%
same,Population Hoechst High Intensity Objects (%),[11],3% and 2%
same,Population Membrane Permeable-Phenotype (%),[11],3% and 2%
same,Population Mitochondria Different-Phenotype (%),[11],16% and 11% and 7%
same,Population Mitotic Cells (%),[11],49% and 56% and 54%
same,Population Normal (%),[11],96% and 97%
same,Population Pyknosed Nuclei (%),[11],18% and 14% and 13%
same,Population Tubulin-Different-Phenotype (%),[11],10% and 4% and 12%
same,Total Cell Count,[11],425 and 284 and 300
same,Population Apoptotic (%),[12],61% and 60% and 57%
same,Population Fragmented Nuclei (%),[12],18% and 16% and 20%
same,Population Healthy Nuclei (%),[12],61% and 77% and 62%
same,Population Membrane Permeable-Phenotype (%),[12],12% and 6% and 5%
same,Population Mitochondria Different-Phenotype (%),[12],24% and 22% and 17%
same,Population Mitotic Cells (%),[12],38% and 40% and 42%
same,Population Normal (%),[12],82% and 94% and 91%
same,Population Tubulin-Different-Phenotype (%),[12],16% and 15% and 17%
same,Total Cell Count,[12],125 and 91 and 127
Cc1nc(-c2cn3c(n2)-c2ccc(-c4cnn(C(C)(C)C(N)=O)c4)cc2OCC3)n(C(C)C)n1 [TASELISIB],Population Apoptotic (%),[1],54%
same,Population Fragmented Nuclei (%),[1],3%
same,Population Healthy Nuclei (%),[1],84%
same,Population Hoechst High Intensity Objects (%),[1],2%
same,Population Membrane Permeable-Phenotype (%),[1],16%
same,Population Mitochondria Different-Phenotype (%),[1],10%
same,Population Mitotic Cells (%),[1],45%
same,Population Normal (%),[1],97%
same,Population Pyknosed Nuclei (%),[1],11%
same,Population Tubulin-Different-Phenotype (%),[1],9%
same,Total Cell Count,[1],181
same,Population Apoptotic (%),[2],16%
same,Population Fragmented Nuclei (%),[2],12%
same,Population Healthy Nuclei (%),[2],77%
same,Population Hoechst High Intensity Objects (%),[2],12%
same,Population Membrane Permeable-Phenotype (%),[2],27%
same,Population Mitochondria Different-Phenotype (%),[2],20%
same,Population Mitotic Cells (%),[2],83%
same,Population Normal (%),[2],87%
same,Population Pyknosed Nuclei (%),[2],9%
same,Population Tubulin-Different-Phenotype (%),[2],25%
same,Total Cell Count,[2],89
same,Population Apoptotic (%),[3],44%
same,Population Fragmented Nuclei (%),[3],5%
same,Population Healthy Nuclei (%),[3],89%
same,Population Hoechst High Intensity Objects (%),[3],2%
same,Population Membrane Permeable-Phenotype (%),[3],12%
same,Population Mitochondria Different-Phenotype (%),[3],19%
same,Population Mitotic Cells (%),[3],55%
same,Population Normal (%),[3],97%
same,Population Pyknosed Nuclei (%),[3],5%
same,Population Tubulin-Different-Phenotype (%),[3],24%
same,Total Cell Count,[3],166
same,Population Apoptotic (%),[4],55%
same,Population Fragmented Nuclei (%),[4],9%
same,Population Healthy Nuclei (%),[4],78%
same,Population Hoechst High Intensity Objects (%),[4],16%
same,Population Membrane Permeable-Phenotype (%),[4],18%
same,Population Mitochondria Different-Phenotype (%),[4],12%
same,Population Mitotic Cells (%),[4],44%
same,Population Normal (%),[4],83%
same,Population Pyknosed Nuclei (%),[4],12%
same,Population Tubulin-Different-Phenotype (%),[4],12%
same,Total Cell Count,[4],65
same,Population Apoptotic (%),[5],40%
same,Population Fragmented Nuclei (%),[5],6%
same,Population Healthy Nuclei (%),[5],80%
same,Population Hoechst High Intensity Objects (%),[5],4%
same,Population Membrane Permeable-Phenotype (%),[5],15%
same,Population Mitotic Cells (%),[5],59%
same,Population Normal (%),[5],95%
same,Population Pyknosed Nuclei (%),[5],13%
same,Population Tubulin-Different-Phenotype (%),[5],12%
same,Total Cell Count,[5],240
same,Population Apoptotic (%),[6],27%
same,Population Fragmented Nuclei (%),[6],20%
same,Population Healthy Nuclei (%),[6],64%
same,Population Hoechst High Intensity Objects (%),[6],6%
same,Population Membrane Permeable-Phenotype (%),[6],21%
same,Population Mitochondria Different-Phenotype (%),[6],6%
same,Population Mitotic Cells (%),[6],72%
same,Population Normal (%),[6],93%
same,Population Pyknosed Nuclei (%),[6],15%
same,Population Tubulin-Different-Phenotype (%),[6],29%
same,Total Cell Count,[6],91
same,Population Apoptotic (%),[7],27%
same,Population Healthy Nuclei (%),[7],91%
same,Population Hoechst High Intensity Objects (%),[7],1%
same,Population Mitochondria Different-Phenotype (%),[7],11%
same,Population Mitotic Cells (%),[7],72%
same,Population Normal (%),[7],98%
same,Population Pyknosed Nuclei (%),[7],4%
same,Population Tubulin-Different-Phenotype (%),[7],26%
same,Total Cell Count,[7],168
same,Population Apoptotic (%),[8],60%
same,Population Fragmented Nuclei (%),[8],4%
same,Population Healthy Nuclei (%),[8],83%
same,Population Hoechst High Intensity Objects (%),[8],4%
same,Population Membrane Permeable-Phenotype (%),[8],13%
same,Population Mitochondria Different-Phenotype (%),[8],15%
same,Population Mitotic Cells (%),[8],40%
same,Population Normal (%),[8],95%
same,Population Pyknosed Nuclei (%),[8],11%
same,Population Tubulin-Different-Phenotype (%),[8],20%
same,Total Cell Count,[8],67
